Here are results for six compounds from ChEMBL document CHEMBL4613234, “Auxiliary in vitro and in vivo biological evaluation of hydrogen peroxide sensitive prodrugs of methotrexate and aminopterin for the treatment of rheumatoid arthritis” (Bioorg Med Chem, 2020).

Each structure is given as a SMILES string. Activity calls are given as the source filed them. The rule behind the calls is not given here. Where only a bound is given, the exact number is not on record here.

As usually defined, the half-life is the time in which the quantity being followed falls by half. What is called IC50 is the concentration needed to halve the response being measured. One may read the Papp as the rate of passage across a membrane or cell layer, normalised by area and donor concentration. Low values mean slow passage, high ones fast passage.

Data set [1] can be described thus: Half life of compound in culture media in absence of ROS scavenger pyruvate. Type of data set: physicochemical.
The subject of data set [2] is HeLa. In words: Cytotoxicity against human HeLa cells assessed as reduction in cell viability incubated for 48 hrs in absence of ROS scavenger pyruvate by Alamar blue assay. Type of data set: cell-based. The method, boiled down: (§1)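 HL-60, HEK293 and HeLa cells exposed to compound for 48 h with or without pyruvate as ROS scavenger; viability read by Alamar blue; IC50 in nM, mean of at least three replicates ± SEM.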

The test system of data set [3] is HL-60. Put plainly: Cytotoxicity against human HL60 cells assessed reduction in cell viability incubated for 48 hrs in presence of ROS scavenger pyruvate by Alamar blue assay. Type of data set: cell-based. The settings on record: HL-60, 48 h. A digest of the protocol: as §1
(Resazurin is reduced to fluorescent resorufin, in cell work by metabolically active cells.)

Data set [4] has as its system HEK293. In words: Cytotoxicity against human HEK293 cells assessed as reduction in cell viability incubated for 48 hrs in absence of ROS scavenger pyruvate by Alamar blue assay. Type of data set: cell-based. The following applies: HEK293, 48 h. The method, boiled down:
as §1

Data set [5] is described as follows: Half life in human HEK293 cells in presence of paraquat and absence of ROS scavenger pyruvate. Type of data set: ADME, cell-based.
Data set [6] can be described thus: Half life in human HEK293 cells in absence of ROS scavenger pyruvate. Type of data set: ADME, cell-based.
Data set [7] in a line: Permeability of compound across artificial lipid/oil/lipid tri-layer membrane by PAMPA assay. (In general: PAMPA measures passive passage across an artificial lipid membrane.)
A short description of data set [8]: Half life in rat plasma. Type of data set: ADME, cell-free. A digest of the protocol:
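Reconstituted freeze-dried rat plasma diluted 1:1 with PBS to pH 7.4, incubated at 37 °C; half-life determined.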

The nature of data set [9]: Ratio of IC50 for human HL60 cells assessed as reduction in cell viability incubated for 48 hrs in presence of ROS scavenger pyruvate by Alamar blue assay to IC50 for human HL60 cells assessed as reduction in cell viability incubated for 48 hrs in absence of ROS scavenger pyruvate by Alamar blue assay. Type of data set: cell-based, HL-60. The following applies: read-out: Ratio IC50. The method, boiled down:
(§2)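 Ratio of 48 h Alamar blue IC50 values with versus without pyruvate as ROS scavenger, in HEK293 or HL-60 cells; each IC50 from at least three replicates.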

The subject of data set [10] is HL-60. Put plainly: Induction of apoptosis in human HL60 cells assessed as apoptotic cells at 0.1 to 10 uM in absence of ROS scavenger pyruvate by annexin V-FITC/propidium iodide staining based flow cytometry (reference value: 3 %). Type of data set: functional. The method, boiled down: (§3)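 HL-60 cells in RPMI without pyruvate, treated 48 h at 10, 1 and 0.1 μM (vehicle 0.1% DMSO); annexin V/PI staining, flow cytometry gating singlets, apoptotic fraction taken as P4 + P5 populations; at least triplicates, mean ± SD; two-tailed unpaired t-test, p < 0.05.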
In general terms: A flow cytometer gives signals particle by particle.

Data set [11] can be described thus: Toxicity in dark agouti rat model of collagen-induced arthritis assessed as adverse effect at 0.42 mg/kg, ip administered on day 17 and treated until day 31. Type of data set: organism-based. The following applies: in vivo. A digest of the protocol:
(§4)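 Collagen-induced arthritis in dark agouti rats given daily i.p. doses from day 17 in 2% (v/v) DMSO vehicle; n = 8 per group. Tolerability followed as average body weight measured three times weekly, plus general health observation; animals removed early for high arthritis score or declining health.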

Data set [12] relates to HL-60. Put plainly: Cytotoxicity against human HL60 cells assessed as reduction in cell viability incubated for 48 hrs in absence of ROS scavenger pyruvate by Alamar blue assay. The settings on record: HL-60, 48 h. Type of data set: cell-based. The method, boiled down: as §1
The nature of data set [13]: Toxicity in dark agouti rat model of collagen-induced arthritis assessed as increase in body weight at 0.42 mg/kg, ip administered on day 17 and treated until day 31. Type of data set: organism-based. The following applies: in vivo. A digest of the protocol: as §4
A short description of data set [14]: Apparent intrinsic clearance in rat liver microsomes. Type of data set: ADME, Microsome. The following applies: read-out: CLH. The method, boiled down: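 Apparent intrinsic clearance (CL'int, mL/min/kg) determined in pooled rat liver microsomes.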
Data set [15] deals with HL-60. In words: Cytotoxicity against human HL60 cells assessed as reduction in cell viability incubated for 48 hrs in presence of ROS scavenger pyruvate by Alamar blue assay relative to parent compound. The following applies: hl-60, 48 h. Type of data set: cell-based.
In data set [16] the test system is HL-60. In words: Induction of apoptosis in human HL60 cells assessed as apoptotic cells at 0.1 uM in absence of ROS scavenger pyruvate by annexin V-FITC/propidium iodide staining based flow cytometry (reference value: 3 %). Type of data set: functional. A digest of the protocol: as §3
Data set [17] can be described thus: Ratio of IC50 for human HEK293 cells assessed as reduction in cell viability incubated for 48 hrs in presence of ROS scavenger pyruvate by Alamar blue assay to IC50 for human HEK293 cells assessed as reduction in cell viability incubated for 48 hrs in absence of ROS scavenger pyruvate by Alamar blue assay. The settings on record: read-out: Ratio IC50. Type of data set: cell-based. The method, boiled down: as §2

Data set [18] has as its system HeLa. Put plainly: Cytotoxicity against human HeLa cells assessed as reduction in cell viability incubated for 48 hrs in presence of ROS scavenger pyruvate by Alamar blue assay. Type of data set: cell-based. The method, boiled down: as §1
Data set [19] is described as follows: Prodrug activation in PBS buffer assessed as H2O2-mediated hydrolysis by measuring half life at pH 7.4 measured up to 24 hrs by RP-HPLC/UV analysis. Type of data set: physicochemical. The settings on record: pH 7.4, 24 h.
For data set [20], the system named is HEK293. Put plainly: Cytotoxicity against human HEK293 cells assessed as reduction in cell viability incubated for 48 hrs in presence of ROS scavenger pyruvate by Alamar blue assay. Type of data set: cell-based. The settings on record: HEK293, 48 h. A digest of the protocol: as §1
In data set [21] the test system is Rattus norvegicus. In words: Antiarthritic activity in dark agouti rat model of collagen-induced arthritis assessed as decrease in disease severity at 0.42 mg/kg, ip administered on day 17 and treated until day 31 by macroscopic observation analysis. Type of data set: functional, organism-based. The method, boiled down: (§5)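 Dark agouti rats with collagen-induced arthritis; daily i.p. dosing from disease onset (day 17), doses equimolar to 0.3 mg/kg MTX, DMSO kept at 2% (v/v). Arthritis scored macroscopically three times weekly: 1 point per swollen toe, 1 per swollen foot knuckle, 5 for swollen ankle, 0–15 per limb, maximum 60 per rat. n = 8 per group, 10 for vehicle; mean ± SEM.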

Data set [22] in a line: Half life of compound in PBS buffer. Type of data set: physicochemical.
Data set [23] in a line: Stability of compound in human HEK293 cells preincubated for 24 hrs followed by compound addition and subsequent removal of HEK293 cells in absence of ROS scavenger pyruvate. Type of data set: ADME, cell-based.
Data set [24] has as its system Rattus norvegicus. Put plainly: Antiarthritic activity in dark agouti rat model of collagen-induced arthritis assessed as decrease in disease severity at 0.38 mg/kg, ip administered on day 17 and treated until day 31 by macroscopic observation analysis. Type of data set: functional, organism-based. The method, boiled down:
as §5

A short description of data set [25]: Toxicity in dark agouti rat model of collagen-induced arthritis assessed as increase in body weight at 0.38 mg/kg, ip administered on day 17 and treated until day 31. Type of data set: organism-based. The settings on record: in vivo. A digest of the protocol:
as §4

The nature of data set [26]: Toxicity in dark agouti rat model of collagen-induced arthritis assessed as adverse effect at 0.38 mg/kg, ip administered on day 17 and treated until day 31. The settings on record: in vivo. Type of data set: organism-based. The method, boiled down:
as §4

In data set [27] the test system is Rattus norvegicus. Put plainly: Antiarthritic activity in dark agouti rat model of collagen-induced arthritis assessed as decrease in disease severity at 0.36 mg/kg, ip administered on day 17 and treated until day 31 by macroscopic observation analysis. Type of data set: functional, organism-based. A digest of the protocol: as §5
Data set [28] can be described thus: Toxicity in dark agouti rat model of collagen-induced arthritis assessed as increase in body weight at 0.36 mg/kg, ip administered on day 17 and treated until day 31. Type of data set: organism-based. The settings on record: in vivo. The method, boiled down:
as §4

The nature of data set [29]: Toxicity in dark agouti rat model of collagen-induced arthritis assessed as adverse effect at 0.36 mg/kg, ip administered on day 17 and treated until day 31. The following applies: in vivo. Type of data set: organism-based. A digest of the protocol: as §4
The nature of data set [30]: Prodrug activation in PBS buffer assessed as H2O2-formation of methotrexate at pH 7.4 measured up to 24 hrs by RP-HPLC/UV analysis. Type of data set: physicochemical. The settings on record: pH 7.4, 24 h.
For data set [31], the system named is Rattus norvegicus. In words: Antiarthritic activity in dark agouti rat model of collagen-induced arthritis assessed as decrease in disease severity at 0.3 mg/kg, ip administered on day 17 and treated until day 31 by macroscopic observation analysis. Type of data set: functional, organism-based. A digest of the protocol:
as §5

`CN(Cc1cnc2nc(N)nc(NC(=O)OCc3ccc(B(O)O)cc3)c2n1)c1ccc(C(=O)N[C@@H](CCC(=O)O)C(=O)O)cc1`: the half-life was 3.4 h in data set [1]; 63.2 h in data set [5]; 107 h in data set [6]; 16.4 h in data set [8]; more than 24 h in [22]. In addition, the IC50 stood at 156 nM with HeLa [2]; 203 nM in the data set with HL-60 [3]; 62.9 nM in the data set on HEK293 [4]; 40.3 nM in the data set on HL-60 [12]; 194 nM with HeLa [18]; 192 nM with HEK293 [20]. In data set [7], the Papp was less than 1.5 ×10⁻⁶ cm/s. Moreover, the selectivity ratio at 48 h in [9] and in data set [17] was 5 in each case. Also, the Activity in the data set on HL-60 [10] is 17%; in data set [11] it was “Non-Toxic”; in data set [13] it was “Non-Toxic”; with HL-60 [16] it was 7%. Besides, in data set [14], the CLint scaled turned out to be 1.8 mL/min/kg. In addition, the “fold change (FC)” value with HL-60 [15] turned out to be 20. In addition, the t1/2 is 0.29 h in data set [19] and 16.1 h in [23]. Further, the outcome with Rattus norvegicus [21] was Active.

Turning to `Nc1nc(N)c2nc(CNc3ccc(C(=O)N[C@@H](CCC(=O)O)C(=O)O)cc3)cnc2n1` [AMINOPTERIN], the IC50 is 8.3 nM in the data set with HeLa [2], 3 nM with HL-60 [3], 2.5 nM with HL-60 [12] and 3.6 nM in the data set with HeLa [18].

Regarding `Nc1nc(N)c2nc(CN(Cc3ccc(B(O)O)cc3)c3ccc(C(=O)N[C@@H](CCC(=O)O)C(=O)O)cc3)cnc2n1`, the IC50 in the data set with HeLa [2] was 19.2 nM; in the data set with HL-60 [3], 38.3 nM; in the data set with HL-60 [12] it was 7.5 nM; in the data set on HeLa [18], 42.2 nM. For the same compound, the result in the data set on Rattus norvegicus [24] was inactive. Besides, the Activity entry in [25] and in data set [26] was “Non-Toxic” in each case.

Take `CN(Cc1cnc2nc(N)nc(N)c2n1)c1ccc(C(=O)N[C@@H](CCC(=O)N2CCSC2=O)C(=O)O)cc1`: the half-inhibitory concentration (IC50) with HeLa [2] amounted to 164 nM; in the data set with HL-60 [3], 36 nM; in the data set with HL-60 [12], 40 nM; with HeLa [18], 207 nM. Also, in the data set on Rattus norvegicus [27], the outcome was inactive. In addition, the Activity result in data set [28] and in data set [29] was “Non-Toxic” throughout.

With `CN(Cc1cnc2nc(N)nc(NC(=O)OCc3ccccc3)c2n1)c1ccc(C(=O)N[C@@H](CCC(=O)O)C(=O)O)cc1`, in data set [1], the half-life was more than 24 h. Besides, the IC50 in the data set with HEK293 [4] and in the data set on HL-60 [12] was more than 1000 nM each time. Also, in [7], the Papp is less than 1.5 ×10⁻⁶ cm/s. Moreover, in data set [30], the Drug metabolism result is listed as “Not Active”. For the same compound, the t1/2 in [19] is more than 24 h.

Turning to `CN(Cc1cnc2nc(N)nc(N)c2n1)c1ccc(C(=O)N[C@@H](CCC(=O)O)C(=O)O)cc1` [METHOTREXATE], the half-life in data set [1], in [6] and in [22] was more than 24 h each time. Besides, the IC50 came out at 21 nM in the data set on HeLa [2]; 9.8 nM in the data set with HL-60 [3]; 28.6 nM with HEK293 [4]; 8.9 nM with HL-60 [12]; 59.3 nM in the data set on HeLa [18]; 35 nM in the data set with HEK293 [20]. In addition, the outcome in the data set with Rattus norvegicus [31] was Active. The Papp in data set [7] was less than 1.5 ×10⁻⁶ cm/s. For the same compound, the Activity with HL-60 [10] was determined as 17%; in the data set with HL-60 [16], 14%. The CLint scaled in [14] is 1.5 mL/min/kg.
